In PMC3262149 (Angewandte Chemie (International Ed. in English), 2011):
Square brackets hold non-standard residues; d marks the D form. Side chains are listed from the residue outwards. Peptide text beside a SMILES is read from it. * marks the point of attachment. X1 = O=C(CCS[C@@H]1O[C@H](CO)[C@H](O)[C@H](O)[C@H]1O)*; βGal = OC[C@H]1O[C@@H](*)[C@H](O)[C@@H](O)[C@H]1O; Mpa = O=C(O)CCS

Key:
[1] = biological target: T1, P. aeruginosa lectin LecA (Pseudomonas aeruginosa, UniProt Q05097); assay: Isothermal titration calorimetry; assay type: binding; conditions: for n′ (stoichiometry, number of occupied lectin galactose binding sites per dendrimer) / ΔH / −T ΔS / r.p./n = (Kd(D-galactose)/Kd(ligand))/n: ITC; for n′ (stoichiometry, number of occupied lectin galactose binding sites per dendrimer) / ΔH / −T ΔS: 0.1 M Tris base, pH 7.5, 25 mM CaCl2, 25 °C, average of two independent runs; for r.p./n = (Kd(D-galactose)/Kd(ligand))/n: relative to D-galactose, per galactose residue
T1 sequence (Q05097 1-122): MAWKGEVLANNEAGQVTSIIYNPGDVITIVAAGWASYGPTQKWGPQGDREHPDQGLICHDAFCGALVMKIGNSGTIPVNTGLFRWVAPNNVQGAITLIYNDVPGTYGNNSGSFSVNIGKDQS

[2] = biological target: T1, P. aeruginosa lectin LecA; assay: Hemagglutination inhibition assay; assay type: biochemical; conditions: relative to D-galactose
In short: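 Twofold serial dilutions of test compound were preincubated with LecA for 30 min at 4 °C. Rabbit erythrocytes (5 % solution in PBS) were then added and incubated 1 h at RT. MIC was taken as the highest dilution giving complete inhibition of hemagglutination.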

n′ (stoichiometry, number of occupied lectin galactose binding sites per dendrimer) [1]	ΔH [1] [kcal/mol]	−T ΔS [1] [kcal/mol]	r.p./n, relative potency per galactose residue = (MIC(D-galactose)/MIC(ligand))/n [2]	r.p./n = (Kd(D-galactose)/Kd(ligand))/n [1]	Structure (SMILES)	Kd [1] [nM]
1.1±0.1	-8.4 ± 0.1	2.3 ± 0.4			O=C[C@H](O)[C@@H](O)[C@@H](O)[C@H](O)CO [D-galactose]	
1.1±0.1	-8.9 ± 0.5	2.8 ± 0.5	2.8	2.7	CC(C)S[C@@H]1O[C@H](CO)[C@H](O)[C@H](O)[C@H]1O [IPTG, isopropyl-β-thiogalactoside]	
0.9±0	-10.0 ± 0.1	3.4 ± 0.1	5.7	6.2	O=[N+]([O-])c1ccc(O[C@@H]2O[C@H](CO)[C@H](O)[C@H](O)[C@H]2O)cc1 [NPG, p-nitrophenyl-β-galactoside]	

Structure (SMILES)	n′ (stoichiometry, number of occupied lectin galactose binding sites per dendrimer) [1]	ΔH [1] [kcal/mol]	−T ΔS [1] [kcal/mol]	r.p./n, relative potency per galactose residue = (MIC(D-galactose)/MIC(ligand))/n [2]	r.p./n = (Kd(D-galactose)/Kd(ligand))/n [1]	Kd [1] [nM]
CC[C@H](C)[C@H](NC(=O)[C@H](CCCCN)NC(=O)[C@H](Cc1ccccc1)NC(=O)[C@H](CCCCNC(=O)[C@H](CC(C)C)NC(=O)[C@@H]1CCCN1C(=O)[C@H](CCCCN)NC(=O)CCS[C@@H]1O[C@H](CO)[C@H](O)[C@H](O)[C@H]1O)NC(=O)[C@H](CC(C)C)NC(=O)[C@@H]1CCCN1C(=O)[C@H](CCCCN)NC(=O)CCS[C@@H]1O[C@H](CO)[C@H](O)[C@H](O)[C@H]1O)C(N)=O [GalBG1] ([Mpa](βGal)KPLK([Leu-Pro-Lys-X1])FKI-NH2)	2.5±0.3	-8.3 ± 0.4	0.7 ± 0.4	2.5	20.5	2100 ± 1000
